# Test results: article PMC13618202 (ACS chemical biology, 2026)
# How the values were obtained:
# [1] = target: T1, UBA5 (Homo sapiens, UniProt Q9GZZ9); test: AMP-Glo UBA5 UFMylation assay; assay type: biochemical; settings: read-out: IC50-UBA5-Glo; UBA5 0.8 μM; UFM1 5 μM; ATP 5 μM
# T1 sequence (Q9GZZ9 37-346): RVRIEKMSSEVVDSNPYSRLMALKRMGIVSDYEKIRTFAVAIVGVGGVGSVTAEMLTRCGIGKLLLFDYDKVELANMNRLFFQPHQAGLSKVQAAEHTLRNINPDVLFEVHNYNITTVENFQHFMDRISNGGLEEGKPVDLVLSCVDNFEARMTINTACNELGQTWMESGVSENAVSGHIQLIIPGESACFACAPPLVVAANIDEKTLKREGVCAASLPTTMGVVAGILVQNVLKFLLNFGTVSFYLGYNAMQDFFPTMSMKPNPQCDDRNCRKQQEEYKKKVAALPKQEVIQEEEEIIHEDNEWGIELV
# [2] = target: T1, UBA5; test: Fluorescence polarization; assay type: biochemical; settings: titration
# Outline: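 UBA5 (1 μM) preincubated 1 h with test compound (0–25 μM), then UFM1 (2.5 μM) and ATP (20 μM) added for 30 min at RT. Transcreener detection reagent (anti-AMP antibody, Alexa Fluor 633 AMP tracer) added for 1.5 h. AMP read as fluorescence polarization. IC50 by curve fitting, triplicate.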
# [3] = test system: coupling enzymes in the AMP-Glo kit; test: UBA5-free AMP-Glo coupling enzyme assay; assay type: biochemical; settings: 3 mM, no UBA5, ATP 5 μM with or without AMP 5 μM
# Outline: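 Without UBA5: test compound (0–100 μM) incubated 30 min with AMP-Glo kit components and UFM1 (5 μM), then AMP added to a final 5 μM as direct substrate. Luminescence endpoint read at 37 °C with 2 min integration. Normalized to DMSO wells with AMP (100%) and without AMP (0%). Triplicate.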
# [4] = target: T1, UBA5; test: Gel-based UBA5-UFM1 charging assay; assay type: biochemical; settings: UBA5 12 μM; UFM1 25 μM; ATP 2 mM; 2 h
# Outline: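 UBA5 (12 μM) incubated 1 h with test compound (0–100 μM) in 50 mM Bis-Tris pH 6.5, 100 mM NaCl, 10 mM MgCl2. UFM1 (25 μM) and ATP (2 mM) then added for 2 h at 30 °C; zero time points taken before ATP addition. Gel read-out of UBA5–UFM1 thioester, duplicate.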
# [5] = test system: UBA5; settings: read-out: IC50 (UBA5); cited from earlier work
# [6] = test system: global cellular ubiquitination in HEK293T cells; test: Global cellular ubiquitination; assay type: cell-based, Human; settings: compounds 60 μM, TAK-243 125 or 250 nM, 5 h
IC50 [1] [µM],inhibition of UBA5 reaction in FP assay [2],interference with the AMP-Glo detection system [3],UBA5-UFM1 thioester formation (UFM1 activation) [4],Structure (SMILES),IC50 [5] [µM],global cellular ubiquitination [6]
547,dose-dependently inhibited the reaction,does not significantly interfere,significantly reduced UFM1 activation,COc1ccc(CNC(=O)CCl)cc1OC [DKM 2-93],430,–
–,–,–,–,NS(=O)(=O)OC[C@H]1C[C@@H](Nc2ccnc3cc(-c4cccc(SC(F)(F)F)c4)nn23)[C@H](O)[C@@H]1O [TAK-243],–,markedly reduced global cellular ubiquitination
–,–,–,–,"Nc1ncnc2c1ncn2[C@@H]1O[C@H](COS(N)(=O)=O)[C@@H](O)[C@H]1O [adenosine 5’-sulfamate (ADS), adenosine 5’-sulfamate]",13,–
